Measured values reported in ChEMBL document CHEMBL3627690, “Scaffold-Hopping and Structure-Based Discovery of Potent, Selective, And Brain Penetrant N-(1H-Pyrazol-3-yl)pyridin-2-amine Inhibitors of Dual Leucine Zipper Kinase (DLK, MAP3K12)” (J Med Chem, 2015).

Legend:
[1] = target: Receptor-type tyrosine-protein kinase FLT3 (Homo sapiens) (UniProt P36888); details: 1 uM
[2] = target: Insulin-like growth factor 1 receptor (Homo sapiens) (UniProt P08069); assay: Inhibition of IGF1R (unknown origin) at 1 uM by FRET method
Sequence of Insulin-like growth factor 1 receptor (Homo sapiens) (P08069 31-736 limits assumed): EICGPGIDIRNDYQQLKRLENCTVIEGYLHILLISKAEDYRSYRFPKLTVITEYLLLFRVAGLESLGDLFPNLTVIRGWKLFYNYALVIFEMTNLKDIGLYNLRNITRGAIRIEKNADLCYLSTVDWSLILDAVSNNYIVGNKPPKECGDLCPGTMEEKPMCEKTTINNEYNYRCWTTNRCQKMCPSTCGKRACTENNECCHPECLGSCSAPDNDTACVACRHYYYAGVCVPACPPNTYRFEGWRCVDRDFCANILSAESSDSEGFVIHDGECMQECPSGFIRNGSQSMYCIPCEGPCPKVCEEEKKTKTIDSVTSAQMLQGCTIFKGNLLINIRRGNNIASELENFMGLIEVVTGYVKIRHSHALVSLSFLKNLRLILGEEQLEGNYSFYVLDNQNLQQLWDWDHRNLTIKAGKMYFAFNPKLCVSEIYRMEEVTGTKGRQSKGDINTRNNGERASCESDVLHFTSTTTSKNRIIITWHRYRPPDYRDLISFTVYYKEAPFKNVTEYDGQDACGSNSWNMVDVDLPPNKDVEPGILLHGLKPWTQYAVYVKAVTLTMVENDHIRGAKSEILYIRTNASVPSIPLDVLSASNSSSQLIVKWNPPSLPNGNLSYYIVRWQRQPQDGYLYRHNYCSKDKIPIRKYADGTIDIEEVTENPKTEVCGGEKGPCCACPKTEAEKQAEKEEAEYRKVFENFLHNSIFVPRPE
Sequence of Insulin-like growth factor 1 receptor (Homo sapiens) (P08069 741-1367 limits assumed): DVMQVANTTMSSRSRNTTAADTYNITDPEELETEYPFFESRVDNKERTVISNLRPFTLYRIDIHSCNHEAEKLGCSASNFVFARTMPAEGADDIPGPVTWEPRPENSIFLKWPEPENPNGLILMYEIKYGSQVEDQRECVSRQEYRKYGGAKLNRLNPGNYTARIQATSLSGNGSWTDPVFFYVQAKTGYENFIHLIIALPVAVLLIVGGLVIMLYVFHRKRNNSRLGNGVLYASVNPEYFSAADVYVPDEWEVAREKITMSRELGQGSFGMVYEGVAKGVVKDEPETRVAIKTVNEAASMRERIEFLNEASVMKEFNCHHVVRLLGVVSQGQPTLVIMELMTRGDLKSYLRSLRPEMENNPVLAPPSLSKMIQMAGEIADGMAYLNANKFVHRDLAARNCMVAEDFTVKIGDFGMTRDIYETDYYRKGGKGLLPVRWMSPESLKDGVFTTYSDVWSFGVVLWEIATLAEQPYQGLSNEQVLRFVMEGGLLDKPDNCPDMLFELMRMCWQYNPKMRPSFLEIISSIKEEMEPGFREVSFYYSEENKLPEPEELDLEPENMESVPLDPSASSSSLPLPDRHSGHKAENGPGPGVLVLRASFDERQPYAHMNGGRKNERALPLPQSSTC
Procedure, shortened: (§1)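 SelectScreen panel of 58 kinases, each tested at a single 1 µM compound concentration. Read-out was Z′-LYTE FRET of labeled peptide phosphorylation, run by the vendor's protocols, reported as percent inhibition.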

[3] = target: Dual specificity mitogen-activated protein kinase kinase 1 (Homo sapiens) (UniProt Q02750); assay: Inhibition of MEK1 (unknown origin) at 1 uM by FRET method
Procedure, shortened: as §1

[4] = Volume of distribution at steady state in […] rat at 0.4 or 1 mg/kg, iv and 1 or 5 mg/kg, po; assay type: ADME, organism-based; details: in vivo, read-out: Vdss
Procedure, shortened: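 Rat PK: iv dosing at 0.4 or 1 mg/kg as a 60% PEG solution, po dosing at 1 or 5 mg/kg as an aqueous suspension with 1% methylcellulose.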

[5] = target: Mitogen-activated protein kinase kinase kinase kinase 4 (Homo sapiens) (UniProt O95819); assay: Inhibition of MAP4K4 (unknown origin) at 1 uM by FRET method
Procedure, shortened: as §1

[6] = target: T1, Mitogen-activated protein kinase kinase kinase 10 (Homo sapiens, UniProt Q02779); details: 1 uM
Target sequence in this assay (Q02779 whole entry, looked up): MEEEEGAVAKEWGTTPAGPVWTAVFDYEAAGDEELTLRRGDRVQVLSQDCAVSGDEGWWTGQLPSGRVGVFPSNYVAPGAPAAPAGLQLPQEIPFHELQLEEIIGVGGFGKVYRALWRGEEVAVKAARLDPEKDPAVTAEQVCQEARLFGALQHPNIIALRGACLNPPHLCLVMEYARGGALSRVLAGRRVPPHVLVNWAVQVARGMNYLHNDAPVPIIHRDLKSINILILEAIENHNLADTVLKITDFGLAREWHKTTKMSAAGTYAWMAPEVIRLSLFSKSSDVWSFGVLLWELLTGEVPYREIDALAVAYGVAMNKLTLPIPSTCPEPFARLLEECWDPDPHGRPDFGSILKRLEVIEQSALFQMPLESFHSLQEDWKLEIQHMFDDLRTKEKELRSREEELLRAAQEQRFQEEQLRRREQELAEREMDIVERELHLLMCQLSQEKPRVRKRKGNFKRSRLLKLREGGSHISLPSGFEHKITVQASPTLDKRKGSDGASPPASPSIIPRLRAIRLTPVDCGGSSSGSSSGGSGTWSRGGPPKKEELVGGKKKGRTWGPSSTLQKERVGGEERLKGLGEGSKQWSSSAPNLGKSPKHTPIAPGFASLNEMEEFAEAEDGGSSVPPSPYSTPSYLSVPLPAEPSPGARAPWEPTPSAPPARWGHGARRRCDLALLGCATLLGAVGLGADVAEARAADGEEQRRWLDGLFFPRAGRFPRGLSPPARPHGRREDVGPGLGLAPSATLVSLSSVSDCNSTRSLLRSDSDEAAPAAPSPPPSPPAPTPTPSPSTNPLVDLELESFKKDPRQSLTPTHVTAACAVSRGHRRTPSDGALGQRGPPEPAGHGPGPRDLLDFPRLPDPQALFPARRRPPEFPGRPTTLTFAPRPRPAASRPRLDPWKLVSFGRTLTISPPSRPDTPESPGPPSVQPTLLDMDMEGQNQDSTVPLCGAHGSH

[7] = target: T2, Mitogen-activated protein kinase 8 (Homo sapiens, UniProt P45983); assay: Inhibition of JNK1 (unknown origin) by FRET method
T2 sequence (P45983 whole entry): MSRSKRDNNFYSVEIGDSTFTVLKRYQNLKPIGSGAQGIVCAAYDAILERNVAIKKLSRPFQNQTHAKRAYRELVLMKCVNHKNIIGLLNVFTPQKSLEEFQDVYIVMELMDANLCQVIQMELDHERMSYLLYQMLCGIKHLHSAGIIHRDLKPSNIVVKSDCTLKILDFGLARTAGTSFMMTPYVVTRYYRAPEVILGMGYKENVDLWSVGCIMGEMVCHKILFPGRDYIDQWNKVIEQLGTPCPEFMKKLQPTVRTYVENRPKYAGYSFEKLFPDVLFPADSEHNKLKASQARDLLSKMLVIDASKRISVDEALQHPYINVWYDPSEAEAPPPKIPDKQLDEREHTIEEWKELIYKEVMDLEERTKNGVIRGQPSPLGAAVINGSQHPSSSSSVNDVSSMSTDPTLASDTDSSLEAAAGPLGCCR
Procedure, shortened: (§2)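 JNK1, JNK2 and JNK3 IC50 values came from a 10-point dose–response enzymatic assay.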

[8] = target: Tyrosine-protein kinase SYK (Homo sapiens) (UniProt P43405); assay: Inhibition of Syk (unknown origin) at 1 uM by FRET method
Procedure, shortened: (§3)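 Single-point screen at 1 uM against a panel of 58 representative kinases. Readout was labeled-peptide phosphorylation by FRET (Z′-LYTE), using the vendor's protocols.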

[9] = target: T2, Mitogen-activated protein kinase 8; assay: Inhibition of JNK1alpha1(unknown origin) at 1 uM by FRET method
Procedure, shortened: as §1

[10] = target: T1, Mitogen-activated protein kinase kinase kinase 10; assay: Inhibition of MLK2 (unknown origin) by FRET method
Procedure, shortened: (§4)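 Biochemical IC50 determination from a 10-point dose-response in an enzymatic Z′-LYTE assay. Labeled-peptide phosphorylation was read by FRET under the vendor's protocols.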
Target sequence in this assay (Q02779 whole entry): as the sequence (Q02779 whole entry, looked up) above

[11] = target: T3, Mitogen-activated protein kinase kinase kinase 12 (Homo sapiens, UniProt Q12852); assay: Inhibition of Dox inducible human DLK transfected in HEK293 cells assessed as reduction in JNK phosphorylation incubated for 5.5 hrs measured by Hoechst 33342 staining based imaging analysis; assay type: cell-based
T3 sequence (Q12852 whole entry): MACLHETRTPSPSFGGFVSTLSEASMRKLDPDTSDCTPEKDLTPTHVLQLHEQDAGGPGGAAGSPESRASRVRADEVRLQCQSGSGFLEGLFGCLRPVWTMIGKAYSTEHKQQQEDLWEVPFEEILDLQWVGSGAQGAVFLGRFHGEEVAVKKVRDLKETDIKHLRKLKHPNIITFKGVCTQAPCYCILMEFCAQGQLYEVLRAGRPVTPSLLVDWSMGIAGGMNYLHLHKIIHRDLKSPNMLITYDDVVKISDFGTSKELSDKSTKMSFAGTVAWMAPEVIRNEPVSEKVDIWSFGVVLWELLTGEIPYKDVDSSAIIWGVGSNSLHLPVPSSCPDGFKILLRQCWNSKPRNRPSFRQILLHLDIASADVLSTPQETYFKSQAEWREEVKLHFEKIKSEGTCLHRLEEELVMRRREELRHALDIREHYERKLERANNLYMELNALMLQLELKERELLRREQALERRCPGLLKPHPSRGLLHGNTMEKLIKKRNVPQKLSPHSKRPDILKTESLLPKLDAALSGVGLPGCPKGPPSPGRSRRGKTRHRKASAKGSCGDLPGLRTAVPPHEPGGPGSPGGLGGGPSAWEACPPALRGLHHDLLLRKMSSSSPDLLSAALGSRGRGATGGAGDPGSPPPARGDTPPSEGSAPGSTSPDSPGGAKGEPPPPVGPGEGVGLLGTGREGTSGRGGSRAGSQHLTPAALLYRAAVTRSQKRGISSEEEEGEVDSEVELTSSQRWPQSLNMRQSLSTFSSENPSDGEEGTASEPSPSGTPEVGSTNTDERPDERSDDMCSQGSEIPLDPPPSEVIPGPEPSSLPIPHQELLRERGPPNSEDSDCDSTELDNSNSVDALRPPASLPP

[12] = Ratio of unbound AUC in brain to plasma of […] rat at 0.4 or 1 mg/kg, iv and 1 or 5 mg/kg, po; assay type: ADME, organism-based
Procedure, shortened: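 Rat PK: iv dosing at 0.4 or 1 mg/kg as a 60% PEG solution and oral dosing at 1 or 5 mg/kg as an aqueous suspension in 1% methylcellulose. The ratio is unbound brain AUC over unbound plasma AUC. Unbound clearance was taken as CL/fu, where fu is the fraction unbound in plasma.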

[13] = Neuroprotective activity in Wistar rat DRG neuronal cells by neurodegeration assay; assay type: functional, cell-based
[14] = target: BDNF/NT-3 growth factors receptor (Homo sapiens, UniProt Q16620); assay: Inhibition of TrkB (unknown origin) by FRET method
Sequence of BDNF/NT-3 growth factors receptor (Q16620 whole entry): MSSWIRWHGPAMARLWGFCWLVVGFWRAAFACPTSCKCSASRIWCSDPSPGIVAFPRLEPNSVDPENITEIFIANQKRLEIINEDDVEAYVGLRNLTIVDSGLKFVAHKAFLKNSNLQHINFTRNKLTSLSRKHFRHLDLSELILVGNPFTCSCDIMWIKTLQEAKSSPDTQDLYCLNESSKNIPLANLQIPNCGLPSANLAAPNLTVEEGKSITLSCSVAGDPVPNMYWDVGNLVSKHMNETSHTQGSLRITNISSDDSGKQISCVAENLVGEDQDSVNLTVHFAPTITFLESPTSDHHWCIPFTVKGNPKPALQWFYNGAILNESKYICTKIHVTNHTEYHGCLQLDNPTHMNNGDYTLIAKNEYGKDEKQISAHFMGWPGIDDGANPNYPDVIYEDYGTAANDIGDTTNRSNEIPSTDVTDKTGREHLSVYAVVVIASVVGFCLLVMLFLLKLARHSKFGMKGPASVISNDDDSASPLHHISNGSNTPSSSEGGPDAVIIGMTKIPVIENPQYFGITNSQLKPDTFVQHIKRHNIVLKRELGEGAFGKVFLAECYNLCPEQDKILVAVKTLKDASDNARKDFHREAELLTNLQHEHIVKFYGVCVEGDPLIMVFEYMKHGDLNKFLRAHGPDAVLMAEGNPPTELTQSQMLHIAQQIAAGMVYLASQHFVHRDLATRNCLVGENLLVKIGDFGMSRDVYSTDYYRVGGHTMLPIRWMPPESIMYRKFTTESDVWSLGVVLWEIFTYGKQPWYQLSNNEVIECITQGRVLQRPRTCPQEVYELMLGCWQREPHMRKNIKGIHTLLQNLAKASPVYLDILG
Procedure, shortened: as §4

[15] = target: Casein kinase I isoform gamma-2 (Homo sapiens) (UniProt P78368); assay: Inhibition of CK1gamma2 (unknown origin) at 1 uM by FRET method
Sequence of Casein kinase I isoform gamma-2 (Homo sapiens) (P78368 whole entry, looked up, canonical isoform): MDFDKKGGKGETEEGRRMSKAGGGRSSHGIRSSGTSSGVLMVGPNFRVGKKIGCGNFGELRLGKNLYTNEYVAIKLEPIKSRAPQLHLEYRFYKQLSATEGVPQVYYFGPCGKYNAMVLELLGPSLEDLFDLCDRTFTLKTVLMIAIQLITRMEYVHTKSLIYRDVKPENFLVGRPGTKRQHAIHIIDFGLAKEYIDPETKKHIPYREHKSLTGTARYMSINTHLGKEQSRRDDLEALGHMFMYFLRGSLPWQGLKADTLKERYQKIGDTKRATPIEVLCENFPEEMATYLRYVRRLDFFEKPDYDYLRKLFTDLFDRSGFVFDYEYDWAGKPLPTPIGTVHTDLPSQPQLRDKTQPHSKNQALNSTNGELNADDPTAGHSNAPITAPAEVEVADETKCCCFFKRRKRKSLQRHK
Procedure, shortened: as §1

[16] = target: Mast/stem cell growth factor receptor Kit (Homo sapiens, UniProt P10721); assay: Inhibition of Kit (unknown origin) by FRET method
[17] = target: 5'-AMP-activated protein kinase catalytic subunit alpha-1 (Homo sapiens) (UniProt Q13131); assay: Inhibition of PRKAA1 (unknown origin) at 1 uM by FRET method
Procedure, shortened: as §3

[18] = Half life in […] rat at 0.4 or 1 mg/kg, iv and 1 or 5 mg/kg, po; assay type: ADME, organism-based; details: in vivo
Procedure, shortened: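 Rat PK used iv dosing at 0.4 or 1 mg/kg in 60% PEG solution and po dosing at 1 or 5 mg/kg as an aqueous 1% methylcellulose suspension. Free clearance is CL/fu, where fu is the fraction unbound in plasma.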

[19] = target: Angiopoietin-1 receptor (Homo sapiens) (UniProt Q02763); assay: Inhibition of Tie2 (unknown origin) at 1 uM by FRET method
Procedure, shortened: as §3

[20] = target: Myotonin-protein kinase (Homo sapiens) (UniProt Q09013); assay: Inhibition of DMPK (unknown origin) at 1 uM by FRET method
Procedure, shortened: as §1

[21] = target: Glycogen synthase kinase-3 beta (Homo sapiens, UniProt P49841); assay: Inhibition of GSK3beta (unknown origin) by FRET method
[22] = target: Proto-oncogene tyrosine-protein kinase Src (Homo sapiens, UniProt P12931); details: 1 uM
[23] = target: Mitogen-activated protein kinase 10 (Homo sapiens, UniProt P53779); assay: Inhibition of JNK3 (unknown origin) by FRET method
Procedure, shortened: as §2

Sequence of Receptor-type tyrosine-protein kinase FLT3 (Homo sapiens) (P36888 whole entry): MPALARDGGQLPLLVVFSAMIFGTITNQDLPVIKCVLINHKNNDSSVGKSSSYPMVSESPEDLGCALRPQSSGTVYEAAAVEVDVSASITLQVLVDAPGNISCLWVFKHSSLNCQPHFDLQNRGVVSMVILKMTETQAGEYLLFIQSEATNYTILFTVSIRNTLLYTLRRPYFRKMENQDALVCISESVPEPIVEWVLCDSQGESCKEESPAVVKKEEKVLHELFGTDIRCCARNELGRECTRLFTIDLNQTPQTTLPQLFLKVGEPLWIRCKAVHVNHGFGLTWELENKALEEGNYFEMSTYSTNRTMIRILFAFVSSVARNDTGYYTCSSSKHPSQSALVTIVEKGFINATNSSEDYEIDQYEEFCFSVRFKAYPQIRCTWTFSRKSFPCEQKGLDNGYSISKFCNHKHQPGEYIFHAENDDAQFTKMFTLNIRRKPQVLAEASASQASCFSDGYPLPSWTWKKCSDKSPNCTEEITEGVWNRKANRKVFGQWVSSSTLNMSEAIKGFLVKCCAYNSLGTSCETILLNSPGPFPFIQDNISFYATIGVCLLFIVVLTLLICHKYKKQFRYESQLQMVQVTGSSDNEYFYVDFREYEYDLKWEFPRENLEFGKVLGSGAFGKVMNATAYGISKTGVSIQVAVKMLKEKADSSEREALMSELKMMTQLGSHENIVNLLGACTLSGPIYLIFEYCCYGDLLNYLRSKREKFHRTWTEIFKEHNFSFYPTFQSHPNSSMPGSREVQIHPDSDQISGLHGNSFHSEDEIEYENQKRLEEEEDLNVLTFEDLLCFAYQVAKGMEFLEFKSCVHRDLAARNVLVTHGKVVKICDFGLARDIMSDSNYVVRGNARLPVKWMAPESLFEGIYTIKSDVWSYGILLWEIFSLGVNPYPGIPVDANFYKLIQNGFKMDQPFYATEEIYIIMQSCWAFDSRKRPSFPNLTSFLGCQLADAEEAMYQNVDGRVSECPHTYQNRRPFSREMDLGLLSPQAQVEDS

N#Cc1ccnc(Nc2cc(C3CCN(C4COC4)CC3)n(C3CCCC3)n2)c1
inhibition [1]: 65.4%
inhibition [2]: 37%
inhibition [3]: 4%
Vd [4]: 4.4 L/kg
inhibition [5]: 12.1%
inhibition [6]: 1.6%
IC50 [7]: 1040 nM
inhibition [8]: 41.2%
inhibition [9]: 4.5%
IC50 [10]: > 10000 nM
IC50 [11]: 536 nM
Kp uu [12]: 0.35
EC50 [13]: 2150 nM
IC50 [14]: 1190 nM
inhibition [15]: 1.8%
IC50 [16]: 534 nM
inhibition [17]: 1.8%
half-life [18]: 1.7 h
inhibition [19]: 1.8%
inhibition [20]: 12%
IC50 [21]: 682 nM
inhibition [22]: 55.4%
IC50 [23]: 2100 nM
